Experimental data published in ChEMBL document CHEMBL3352791, “Thioaryl naphthylmethanone oxime ether analogs as novel anticancer agents” (J Med Chem, 2014).
Calls of active or inactive are those of the source. No cut-off for these calls is given here.

Columns and labels:
[1] = target: Mitogen-activated protein kinase; ERK1/ERK2 (Homo sapiens) (UniProt P27361+P28482); test: Inhibition of EGF-induced ERK1/2 phosphorylation in human MCF7 cells at 1 uM by ELISA; format: cell-based
[2] = target: High affinity cGMP-specific 3',5'-cyclic phosphodiesterase 9A (Homo sapiens) (UniProt O76083); test: Inhibition of PDE9A1 (unknown origin) activity at 1 to 10 uM
Sequence of High affinity cGMP-specific 3',5'-cyclic phosphodiesterase 9A (Homo sapiens) (O76083 whole entry, canonical isoform): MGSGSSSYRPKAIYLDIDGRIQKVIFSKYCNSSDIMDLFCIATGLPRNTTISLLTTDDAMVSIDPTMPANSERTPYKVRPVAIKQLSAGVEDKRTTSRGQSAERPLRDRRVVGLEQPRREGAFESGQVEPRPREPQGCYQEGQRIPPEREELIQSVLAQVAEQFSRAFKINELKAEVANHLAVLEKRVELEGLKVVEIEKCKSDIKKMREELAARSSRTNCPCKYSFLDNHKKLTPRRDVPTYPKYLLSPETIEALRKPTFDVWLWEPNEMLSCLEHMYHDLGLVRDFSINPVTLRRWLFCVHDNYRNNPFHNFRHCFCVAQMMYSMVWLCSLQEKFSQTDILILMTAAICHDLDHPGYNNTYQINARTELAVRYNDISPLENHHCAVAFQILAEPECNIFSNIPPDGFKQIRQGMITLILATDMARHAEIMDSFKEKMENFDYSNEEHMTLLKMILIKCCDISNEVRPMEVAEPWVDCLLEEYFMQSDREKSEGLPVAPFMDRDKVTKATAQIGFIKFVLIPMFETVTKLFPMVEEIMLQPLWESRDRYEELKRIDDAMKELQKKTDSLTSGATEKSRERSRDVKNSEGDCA
In short: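 Recombinant PDE isoform activity was read by fluorescence polarization. A binding reagent complexes with the nucleotide monophosphate that the phosphodiesterase generates from cAMP/cGMP, and this raises the polarization of the labelled substrate. Reference standards were PDE1A3 10µM IBMX, PDE2A3 1nM BAY 60-7550, PDE3CAT 1µM cilostazol, PDE4CAT rolipram, PDE5CAT 0.1µM sildenafil, PDE7A […], PDE8A1 10µM BRL-50481, PDE9A1 1µM SB 36216 and PDE11A1 dipyridamole.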

MDA-MB-231 = test: Inhibition of EGF expression in human MDA-MB-231 cells at 5 uM by ELISA; format: functional, cell-based
[3] = target: RAC-alpha serine/threonine-protein kinase (Homo sapiens) (UniProt P31749); test: Inhibition of basal level AKT phosphorylation in human MCF7 cells at 1 uM by ELISA; format: cell-based
Sequence of RAC-alpha serine/threonine-protein kinase (Homo sapiens) (P31749 whole entry): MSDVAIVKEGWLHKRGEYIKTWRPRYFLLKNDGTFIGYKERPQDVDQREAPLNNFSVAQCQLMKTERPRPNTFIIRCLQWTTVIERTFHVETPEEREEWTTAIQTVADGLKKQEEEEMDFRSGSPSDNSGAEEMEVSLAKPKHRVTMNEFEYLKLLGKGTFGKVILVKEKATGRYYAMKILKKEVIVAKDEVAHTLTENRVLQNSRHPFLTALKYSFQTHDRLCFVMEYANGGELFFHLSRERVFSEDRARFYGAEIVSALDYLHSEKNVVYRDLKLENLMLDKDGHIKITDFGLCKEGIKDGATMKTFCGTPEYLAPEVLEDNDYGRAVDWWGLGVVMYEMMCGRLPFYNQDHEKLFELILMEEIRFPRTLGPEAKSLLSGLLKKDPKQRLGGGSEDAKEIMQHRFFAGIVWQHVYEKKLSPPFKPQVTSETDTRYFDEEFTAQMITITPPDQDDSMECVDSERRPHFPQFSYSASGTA

Sequence of Mitogen-activated protein kinase; ERK1/ERK2 (Homo sapiens) (P27361 whole entry, looked up): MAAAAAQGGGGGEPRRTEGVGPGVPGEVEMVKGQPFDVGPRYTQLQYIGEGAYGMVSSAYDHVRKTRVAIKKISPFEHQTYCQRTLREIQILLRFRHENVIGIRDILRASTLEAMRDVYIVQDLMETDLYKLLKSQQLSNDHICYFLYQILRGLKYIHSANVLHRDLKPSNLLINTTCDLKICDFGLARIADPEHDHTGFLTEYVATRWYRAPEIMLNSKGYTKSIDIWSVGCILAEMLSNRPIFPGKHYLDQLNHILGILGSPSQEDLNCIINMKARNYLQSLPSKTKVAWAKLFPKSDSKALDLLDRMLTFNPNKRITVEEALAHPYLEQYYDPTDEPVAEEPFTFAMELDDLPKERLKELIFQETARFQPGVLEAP
Sequence of Mitogen-activated protein kinase; ERK1/ERK2 (Homo sapiens) (P28482 whole entry, looked up): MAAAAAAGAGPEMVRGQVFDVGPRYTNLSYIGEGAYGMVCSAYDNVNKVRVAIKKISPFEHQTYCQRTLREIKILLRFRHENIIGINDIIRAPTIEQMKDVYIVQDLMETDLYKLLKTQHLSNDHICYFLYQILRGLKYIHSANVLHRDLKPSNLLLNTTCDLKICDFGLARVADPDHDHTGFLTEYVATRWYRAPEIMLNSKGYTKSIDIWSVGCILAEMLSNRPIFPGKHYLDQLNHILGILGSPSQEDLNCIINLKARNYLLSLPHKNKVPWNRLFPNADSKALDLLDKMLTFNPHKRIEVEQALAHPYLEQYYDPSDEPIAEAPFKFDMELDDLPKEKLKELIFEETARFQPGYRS

CCN(CC)CCO/N=C(\c1ccc(SC)cc1)c1cccc2ccccc12
inhibition [1]: Active
inhibition [2]: inactive
inhibition (MDA-MB-231): Active
inhibition [3]: inactive
